≈ marks a conversion by molar mass, not a printed value. Calls of active or inactive are those of the source. The calls are words filed in the database; no cut-off is given here.
Columns and labels:
[1] = Apparent permeability from apical to basolateral side in human Caco2/TC7 cells at 20 uM by liquid chromatography-tandem mass spectrometry; details: Caco-2
[2] = Drug metabolism in human hepatic microsomes at 5 uM incubated for 20 mins in presence of NADPH by liquid chromatography-tandem mass spectrometry; format: ADME, Microsome; details: liver microsomes, read-out: Drug metabolism
[3] = molecular target: T1, Cytochrome P450 3A4 (Homo sapiens, UniProt P08684); assay: Inhibition of human recombinant CYP3A4 co-expressed with human P450 reductase and human b5 reductase assessed as reduction in 7-Hydroxyquinoline production using 7-benzyloxyquinoline as substrate and NADPH incubated for 15 mins by fluorimetry; format: ADME
[4] = molecular target: T1, Cytochrome P450 3A4; assay: Mechanism based time dependent inhibition of human recombinant CYP3A4 co-expressed with human P450 reductase and human b5 reductase assessed as reduction in 7-Hydroxyquinoline production using 7-benzyloxyquinoline as substrate and NADPH measured every 3 mins for 15 mins by fluorimetry; format: ADME; details: recombinant enzyme, 0.25 h
[5] = molecular target: Hepatocyte growth factor receptor (Homo sapiens, UniProt P08581, Y1230H); assay: Inhibition of phosphorylated MET Y1230H mutant (unknown origin) pre-incubated for 30 mins before biotinylated poly(glutamate-alanine-tyrosine) peptide addition and measured after 5 mins by HTRF assay
[6] = molecular target: T2, Hepatocyte growth factor receptor (Homo sapiens, UniProt P08581); assay: Inhibition of wild type phosphorylated MET (unknown origin) pre-incubated for 30 mins before biotinylated poly(glutamate-alanine-tyrosine) peptide addition and measured after 5 mins by HTRF assay
[7] = Equilibrium solubility in phosphate buffer in absence of 10% Labrasol at pH 7.4; format: physicochemical
[8] = molecular target: Hepatocyte growth factor receptor (Homo sapiens, UniProt P08581, L1195V); assay: Inhibition of phosphorylated MET L1195V mutant (unknown origin) pre-incubated for 30 mins before biotinylated poly(glutamate-alanine-tyrosine) peptide addition and measured after 5 mins by HTRF assay
[9] = Equilibrium solubility in phosphate buffer in presence of 10% Labrasol at pH 7.4; format: physicochemical; details: phosphate buffer with 10% Labrasol
[10] = molecular target: T2, Hepatocyte growth factor receptor; assay: Inhibition of phosphorylated MET in human MKN45 cells assessed as reduction in pMET Y1230/1234/1235 level incubated for 1 hr by ELISA; format: cell-based
Procedure, shortened: (§1)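 MKN-45 is a MET-amplified human gastric tumour cell line.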

[11] = molecular target: Hepatocyte growth factor receptor (Homo sapiens, UniProt P08581, M1250T); assay: Inhibition of phosphorylated MET M1250T mutant (unknown origin) pre-incubated for 30 mins before biotinylated poly(glutamate-alanine-tyrosine) peptide addition and measured after 5 mins by HTRF assay
[12] = Lipophilicity, log D of the compound by HPLC method; format: physicochemical
[13] = test system: MKN-45; assay: Antiproliferative activity against human MKN45 cells assessed as reduction in [14C]-thymidine incorporation incubated for 96 hrs by beta counting method; format: functional, cell-based; details: for IC50: MKN-45, 96 h; procedure, shortened: as §1
[14] = molecular target: T2, Hepatocyte growth factor receptor; assay: Binding affinity to MET (unknown origin) by isothermal titration calorimetry
[15] = molecular target: Cyclin-dependent kinase 9 (Homo sapiens, UniProt P50750); assay: Inhibition of CDK9 (unknown origin)
[16] = Oral bioavailability in mouse; format: ADME, organism-based; details: in vivo
[17] = molecular target: Tubulin; assay: Binding affinity to tubulin (unknown origin); format: protein-complex assay, Homo sapiens
[18] = Genotoxicity in Salmonella typhimurium by Ames test; format: toxicity; details: salmonella enterica subsp. enterica serovar typhimurium

Cyclin-dependent kinase 9, sequence (P50750 whole entry): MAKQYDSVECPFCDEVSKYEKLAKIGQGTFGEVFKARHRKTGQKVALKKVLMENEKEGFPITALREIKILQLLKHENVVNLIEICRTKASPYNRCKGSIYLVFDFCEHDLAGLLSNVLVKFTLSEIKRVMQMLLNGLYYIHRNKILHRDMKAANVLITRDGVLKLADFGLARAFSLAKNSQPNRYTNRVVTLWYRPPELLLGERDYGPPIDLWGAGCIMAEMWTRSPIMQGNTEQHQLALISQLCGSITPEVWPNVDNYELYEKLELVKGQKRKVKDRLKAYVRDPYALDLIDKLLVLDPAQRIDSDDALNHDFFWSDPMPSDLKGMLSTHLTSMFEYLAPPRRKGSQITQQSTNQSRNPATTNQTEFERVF
Hepatocyte growth factor receptor (Homo sapiens, UniProt P08581, Y1230H), sequence (P08581 25-1390 Y1230H limits assumed): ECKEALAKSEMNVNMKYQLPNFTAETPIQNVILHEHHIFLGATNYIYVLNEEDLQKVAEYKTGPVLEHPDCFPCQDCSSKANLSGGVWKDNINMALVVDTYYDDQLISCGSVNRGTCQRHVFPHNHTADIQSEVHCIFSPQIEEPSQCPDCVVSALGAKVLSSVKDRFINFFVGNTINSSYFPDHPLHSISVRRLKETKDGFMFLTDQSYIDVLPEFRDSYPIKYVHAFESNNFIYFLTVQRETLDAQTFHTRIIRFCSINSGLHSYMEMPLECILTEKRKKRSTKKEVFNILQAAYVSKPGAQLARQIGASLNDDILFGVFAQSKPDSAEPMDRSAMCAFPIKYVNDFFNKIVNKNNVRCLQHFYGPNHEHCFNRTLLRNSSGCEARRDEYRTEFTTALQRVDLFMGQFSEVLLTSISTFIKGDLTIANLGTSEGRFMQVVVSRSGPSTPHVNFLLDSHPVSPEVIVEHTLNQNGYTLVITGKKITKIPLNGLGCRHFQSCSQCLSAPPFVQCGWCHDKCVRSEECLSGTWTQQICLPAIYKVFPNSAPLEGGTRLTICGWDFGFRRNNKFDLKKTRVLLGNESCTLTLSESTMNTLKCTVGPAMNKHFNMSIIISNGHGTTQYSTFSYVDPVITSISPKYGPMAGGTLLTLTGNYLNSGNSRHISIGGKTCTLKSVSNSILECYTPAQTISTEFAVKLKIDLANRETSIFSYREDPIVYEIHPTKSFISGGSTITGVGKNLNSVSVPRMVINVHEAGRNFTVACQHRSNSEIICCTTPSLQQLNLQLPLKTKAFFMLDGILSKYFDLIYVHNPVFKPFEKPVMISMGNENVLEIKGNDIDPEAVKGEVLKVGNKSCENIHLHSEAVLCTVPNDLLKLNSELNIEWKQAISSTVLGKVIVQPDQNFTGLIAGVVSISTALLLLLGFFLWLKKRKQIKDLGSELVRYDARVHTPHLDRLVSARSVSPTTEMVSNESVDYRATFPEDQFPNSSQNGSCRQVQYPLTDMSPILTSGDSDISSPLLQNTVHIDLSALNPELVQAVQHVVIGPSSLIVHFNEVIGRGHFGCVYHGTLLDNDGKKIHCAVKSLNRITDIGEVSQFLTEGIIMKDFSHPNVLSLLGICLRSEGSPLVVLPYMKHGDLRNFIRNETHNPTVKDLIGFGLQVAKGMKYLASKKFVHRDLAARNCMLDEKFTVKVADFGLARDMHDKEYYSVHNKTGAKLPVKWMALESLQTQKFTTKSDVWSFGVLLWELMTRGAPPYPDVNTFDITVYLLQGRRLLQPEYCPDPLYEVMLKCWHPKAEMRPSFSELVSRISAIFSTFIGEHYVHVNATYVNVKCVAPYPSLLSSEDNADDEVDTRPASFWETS
T1 sequence (P08684 whole entry): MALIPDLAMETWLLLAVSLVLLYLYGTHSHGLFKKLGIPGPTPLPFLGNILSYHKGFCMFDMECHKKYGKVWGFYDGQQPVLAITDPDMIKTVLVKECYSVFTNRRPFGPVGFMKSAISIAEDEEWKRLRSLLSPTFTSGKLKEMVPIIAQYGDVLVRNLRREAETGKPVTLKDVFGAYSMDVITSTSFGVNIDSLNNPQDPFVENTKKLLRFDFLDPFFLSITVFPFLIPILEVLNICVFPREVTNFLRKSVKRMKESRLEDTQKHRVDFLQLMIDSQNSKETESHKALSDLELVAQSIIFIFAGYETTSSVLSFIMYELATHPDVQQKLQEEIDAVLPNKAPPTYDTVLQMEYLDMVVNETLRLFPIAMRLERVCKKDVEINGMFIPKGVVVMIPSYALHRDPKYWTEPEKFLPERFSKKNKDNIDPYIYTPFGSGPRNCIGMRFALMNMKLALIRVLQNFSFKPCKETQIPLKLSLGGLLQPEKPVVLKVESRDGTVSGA
T2 sequence (P08581 whole entry): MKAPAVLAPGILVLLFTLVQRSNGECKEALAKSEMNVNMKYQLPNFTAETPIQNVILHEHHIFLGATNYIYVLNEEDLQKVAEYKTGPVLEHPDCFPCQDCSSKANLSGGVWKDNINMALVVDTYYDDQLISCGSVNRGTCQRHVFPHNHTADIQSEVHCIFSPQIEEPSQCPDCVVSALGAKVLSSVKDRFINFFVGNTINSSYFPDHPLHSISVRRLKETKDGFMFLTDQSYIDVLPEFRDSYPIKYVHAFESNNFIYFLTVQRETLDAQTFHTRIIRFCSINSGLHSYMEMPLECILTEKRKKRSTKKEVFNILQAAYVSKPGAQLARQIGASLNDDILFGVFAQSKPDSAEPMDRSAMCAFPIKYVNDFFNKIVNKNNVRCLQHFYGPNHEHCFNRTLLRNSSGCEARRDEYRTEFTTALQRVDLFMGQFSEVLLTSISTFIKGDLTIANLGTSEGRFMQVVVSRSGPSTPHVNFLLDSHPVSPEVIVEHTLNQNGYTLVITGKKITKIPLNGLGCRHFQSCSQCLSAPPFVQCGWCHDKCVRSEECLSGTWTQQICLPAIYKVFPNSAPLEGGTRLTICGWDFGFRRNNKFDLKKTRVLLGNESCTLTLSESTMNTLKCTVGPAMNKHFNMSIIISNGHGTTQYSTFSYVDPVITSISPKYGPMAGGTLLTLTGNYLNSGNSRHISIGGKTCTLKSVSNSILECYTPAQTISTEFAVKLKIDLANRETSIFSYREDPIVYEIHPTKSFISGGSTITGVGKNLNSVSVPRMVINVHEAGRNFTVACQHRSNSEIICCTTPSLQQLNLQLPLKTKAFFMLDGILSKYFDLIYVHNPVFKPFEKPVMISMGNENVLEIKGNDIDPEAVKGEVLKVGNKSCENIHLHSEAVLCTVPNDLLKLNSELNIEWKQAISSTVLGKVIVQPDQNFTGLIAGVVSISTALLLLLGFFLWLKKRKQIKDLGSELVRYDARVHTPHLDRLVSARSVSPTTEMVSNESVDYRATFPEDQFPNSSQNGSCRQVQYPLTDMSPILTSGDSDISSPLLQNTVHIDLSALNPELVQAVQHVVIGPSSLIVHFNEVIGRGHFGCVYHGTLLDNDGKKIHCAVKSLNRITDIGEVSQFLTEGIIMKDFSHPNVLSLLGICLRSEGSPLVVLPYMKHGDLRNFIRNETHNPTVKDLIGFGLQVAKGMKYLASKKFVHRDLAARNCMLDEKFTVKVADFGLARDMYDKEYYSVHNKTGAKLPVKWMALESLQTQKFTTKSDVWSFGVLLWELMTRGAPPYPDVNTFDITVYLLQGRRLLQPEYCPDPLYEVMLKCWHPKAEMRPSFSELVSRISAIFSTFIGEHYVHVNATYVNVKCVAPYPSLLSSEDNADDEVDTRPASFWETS
Hepatocyte growth factor receptor (Homo sapiens, UniProt P08581, M1250T), sequence (P08581 25-1390 M1250T limits assumed): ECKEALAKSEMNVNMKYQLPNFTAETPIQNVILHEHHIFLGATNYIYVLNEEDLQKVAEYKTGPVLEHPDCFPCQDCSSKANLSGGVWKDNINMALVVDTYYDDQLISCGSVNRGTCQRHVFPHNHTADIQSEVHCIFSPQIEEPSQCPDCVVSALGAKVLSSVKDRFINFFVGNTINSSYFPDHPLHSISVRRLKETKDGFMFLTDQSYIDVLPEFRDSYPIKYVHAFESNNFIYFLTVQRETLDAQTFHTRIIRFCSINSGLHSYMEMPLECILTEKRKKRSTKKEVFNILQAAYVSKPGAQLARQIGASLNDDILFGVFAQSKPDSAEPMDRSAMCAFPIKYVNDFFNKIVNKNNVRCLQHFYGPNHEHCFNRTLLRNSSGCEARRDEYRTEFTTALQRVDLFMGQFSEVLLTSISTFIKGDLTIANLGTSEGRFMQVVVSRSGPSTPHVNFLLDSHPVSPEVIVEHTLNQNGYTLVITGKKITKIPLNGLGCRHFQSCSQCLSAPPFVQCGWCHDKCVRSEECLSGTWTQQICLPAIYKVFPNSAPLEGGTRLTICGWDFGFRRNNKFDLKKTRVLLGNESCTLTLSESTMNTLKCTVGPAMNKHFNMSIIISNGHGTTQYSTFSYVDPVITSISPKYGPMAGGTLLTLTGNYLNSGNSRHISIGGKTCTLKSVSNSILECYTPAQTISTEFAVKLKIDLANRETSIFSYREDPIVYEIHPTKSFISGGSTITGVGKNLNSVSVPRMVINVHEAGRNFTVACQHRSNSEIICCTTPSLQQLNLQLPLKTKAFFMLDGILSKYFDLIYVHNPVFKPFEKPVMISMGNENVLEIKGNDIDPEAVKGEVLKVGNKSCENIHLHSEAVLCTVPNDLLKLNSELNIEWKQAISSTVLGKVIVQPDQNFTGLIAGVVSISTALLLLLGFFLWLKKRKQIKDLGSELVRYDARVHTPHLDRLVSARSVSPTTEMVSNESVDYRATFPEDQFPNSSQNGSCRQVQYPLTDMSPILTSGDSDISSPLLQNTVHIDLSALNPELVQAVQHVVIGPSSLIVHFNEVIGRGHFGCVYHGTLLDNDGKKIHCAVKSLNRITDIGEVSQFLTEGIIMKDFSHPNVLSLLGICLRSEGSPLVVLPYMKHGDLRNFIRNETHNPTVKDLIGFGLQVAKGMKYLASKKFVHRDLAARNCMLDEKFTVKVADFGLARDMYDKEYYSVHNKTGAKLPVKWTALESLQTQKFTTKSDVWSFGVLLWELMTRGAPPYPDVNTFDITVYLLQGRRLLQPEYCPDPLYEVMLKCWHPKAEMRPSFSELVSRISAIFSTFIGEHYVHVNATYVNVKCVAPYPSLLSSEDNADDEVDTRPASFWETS

| Structure (SMILES) | Papp A→B at 20 µM [1] [×10⁻⁶ cm/s] | metabolised at 20 min, 5 µM [2] [%] | IC50 [3] [nM] | INH [4] [%/min] | IC50 [5] [nM] | IC50 [6] [nM] | solubility thermodynamic [7] [µM] | IC50 [8] [nM] | solubility thermodynamic [9] [µM] | IC50 [10] [nM] | IC50 [11] [nM] | logD [12] | IC50 [13] [nM] | Kd [14] [nM] | IC50 [15] [nM] | bioavailability [16] [%] | IC50 [17] [nM] | inhibition [10] | Activity [18] | inhibition [13] |
| --- | --- | --- | --- | --- | --- | --- | --- | --- | --- | --- | --- | --- | --- | --- | --- | --- | --- | --- | --- | --- |
| O=C(NCCN1CCOCC1)Nc1nc2ccc(Sc3nnc4ccc(NC5CCOCC5)nn34)cc2s1 | 0.2 | 39 | > 40000 | -14.2 | 217 | 1 | 89 (≈ 49.5 µg/mL) | – | – | – | – | – | – | – | – | – | – | – | – | – |
| CCN(CC)CCNC(=O)Nc1nc2ccc(Sc3nnc4ccc(-c5ccc(F)cc5)nn34)cc2s1 | – | – | – | – | 864 | 3 | < 1 | 148 | 1000 | 10 | 71 | 4.15 | 33 | – | – | – | – | – | – | – |
| COCCNC(=O)Nc1nc2cc(OS(=O)(=O)c3c(F)cccc3F)ccc2[nH]1 | – | – | – | – | – | 5 | – | – | – | – | – | – | – | – | 6 | – | – | – | – | – |
| O=C(NCCN1CCOCC1)Nc1nc2ccc(Sc3nnc4ccc(OC5CCCCCC5)nn34)cc2s1 | 2 | 36 | 14000 | -11.6 | 407 | 15 | < 2 | – | – | – | – | – | – | – | – | – | – | – | – | – |
| O=C(NCCN1CCOCC1)Nc1nc2ccc(Sc3nnc4cccnn34)cc2s1 | – | 11 | 34000 | -2.3 | 4800 | 29 | 70 (≈ 32 µg/mL) | – | 1070 | – | – | – | – | 12 | – | – | – | – | – | – |
| CCOc1ccc2nnc(Sc3ccc4nc(NC(=O)NCCN5CCOCC5)sc4c3)n2n1 | – | 51 | 4000 | -13.1 | 643 | 3 | 5 (≈ 2.5 µg/mL) | – | 460 | – | – | – | – | – | – | – | – | – | – | – |
| O=C(NCCN1CCOCC1)Nc1nc2ccc(Sc3nnc4ccc(OC5CCCCC5)nn34)cc2s1 | 9.8 | 23 | 2700 | -4.6 | 252 | 2 | < 2 | – | 500 | – | – | – | – | 0.6 | – | 17 | – | – | – | – |
| COC(=O)Nc1nc2cc(OS(=O)(=O)c3c(Cl)cccc3Cl)ccc2[nH]1 | – | – | – | – | – | 23 | – | – | – | – | – | – | – | – | 1200 | – | 2700 | – | – | – |
| CCCCOc1ccc2nnc(Sc3ccc4nc(NC(=O)NCCN5CCOCC5)sc4c3)n2n1 | 0.7 | 23 | 8700 | -11.3 | 140 | 5 | < 2 | – | – | – | – | – | – | – | – | – | – | – | – | – |
| O=C(NCCN1CCOCC1)Nc1nc2ccc(Sc3nnc4ccc(NC5CC5)nn34)cc2s1 | – | 26 | 200 | -3.8 | 274 | 1 | < 2 | – | – | – | – | – | – | – | – | – | – | – | – | – |
| O=C(NCCN1CCOCC1)Nc1nc2ccc(Sc3nnc4ccc(NC5CCCCC5)nn34)cc2s1 | – | 38 | 2900 | -9.1 | 139 | 1 | < 2 | – | – | – | – | – | – | – | – | – | – | – | – | – |
| CCN1CCC(CCNC(=O)Nc2nc3ccc(Sc4nnc5ccc(-c6cccs6)nn45)cc3s2)CC1 | – | – | – | – | 23 | 2 | < 2 | – | – | 29 | – | 3.9 | 2.7 | – | – | – | – | – | – | – |
| COC(=O)Nc1nc2cc(Sc3nnc4ccc(-c5ccc(F)cc5)nn34)ccc2[nH]1 | – | – | – | – | – | 10 | – | – | – | – | – | 3.8 | – | – | > 10000 | – | 2000 | Active | Toxic | Active |
| O=C(NCCN1CCOCC1)Nc1nc2ccc(Sc3nnc4ccc(OC5CCCC5)nn34)cc2s1 | 2.6 | 29 | 31000 | -5.5 | 216 | 6 | < 2 | – | – | – | – | – | – | – | – | 12 | – | – | – | – |
| O=C(NCCN1CCOCC1)Nc1nc2ccc(Sc3nnc4ccc(Oc5ccccc5)nn34)cc2s1 | 0.8 | 32 | 7900 | -12.8 | 174 | 2 | < 2 | – | – | – | – | – | – | – | – | – | – | – | – | – |

More lines, main results first:

| Papp A→B at 20 µM [1] [×10⁻⁶ cm/s] | metabolised at 20 min, 5 µM [2] [%] | IC50 [3] [nM] | INH [4] [%/min] | IC50 [5] [nM] | IC50 [6] [nM] | solubility thermodynamic [7] [µM] | IC50 [8] [nM] | solubility thermodynamic [9] [µM] | IC50 [10] [nM] | IC50 [11] [nM] | logD [12] | IC50 [13] [nM] | Kd [14] [nM] | IC50 [15] [nM] | bioavailability [16] [%] | IC50 [17] [nM] | inhibition [10] | Structure (SMILES) | Activity [18] | inhibition [13] |
| --- | --- | --- | --- | --- | --- | --- | --- | --- | --- | --- | --- | --- | --- | --- | --- | --- | --- | --- | --- | --- |
| 0.4 | 24 | 1800 | -8.2 | 140 | 10 | 32 (≈ 17.6 µg/mL) | – | 1170 | – | – | – | – | 8.7 | – | – | – | – | O=C(NCCN1CCOCC1)Nc1nc2ccc(Sc3nnc4ccc(-c5cccc(F)c5)nn34)cc2s1 | – | – |
| – | – | – | – | > 10000 | 20 | < 1 | 835 | 543 | 13 | 455 | 4.1 | 45 | – | – | – | – | – | Fc1ccc(-c2ccc3nnc(Sc4ccc5nc(NCCN6CCOCC6)sc5c4)n3n2)cc1 | – | – |
| 0.8 | 16 | 2000 | -12.2 | 56 | 3 | < 2 | – | – | – | – | – | – | – | – | – | – | – | O=C(NCCN1CCOCC1)Nc1nc2ccc(Sc3nnc4ccc(Oc5cccc(F)c5)nn34)cc2s1 | – | – |
| – | – | – | – | > 10000 | 10 | – | 9000 | 44 | 43 | 245 | > 4.6 | 81 | – | – | – | – | – | Nc1nc2ccc(Sc3nnc4ccc(-c5ccc(F)cc5)nn34)cc2s1 | – | – |
| – | – | – | – | > 10000 | 16 | < 1 | > 10000 | 15 | 22 | – | > 4.6 | 91 | – | – | – | > 25000 | – | COC(=O)Nc1nc2ccc(Sc3nnc4ccc(-c5ccc(F)cc5)nn34)cc2s1 | Non-Toxic | – |
| – | – | – | – | 883 | 3 | < 1 | 61 | 64 | 4 | 13 | 4.7 | 7 | – | – | – | – | – | O=C(Nc1nc2ccc(Sc3nnc4ccc(-c5ccc(F)cc5)nn34)cc2s1)C1CC1 | – | – |
| – | – | – | – | 1170 | 6 | – | 318 | 96 | 2 | 93 | 4.3 | 12 | – | – | – | – | – | O=C(CCCN1CCOCC1)Nc1nc2ccc(Sc3nnc4ccc(-c5ccc(F)cc5)nn34)cc2s1 | – | – |
| – | – | – | – | > 10000 | 45 | 8 (≈ 4.41 µg/mL) | 6520 | 245 | 25 | – | 4.1 | 95 | – | – | – | – | – | O=C(Nc1nc2ccc(Sc3nnc4ccc(-c5ccc(F)cc5)nn34)cc2s1)OCCN1CCOCC1 | – | – |
| – | – | – | – | > 10000 | 4 | < 2 | > 10000 | – | 13 | 128 | > 4.6 | 22 | – | – | – | – | – | O=C(CC1CC1)Nc1nc2ccc(Sc3nnc4ccc(-c5ccc(F)cc5)nn34)cc2s1 | – | – |
| – | – | – | – | > 10000 | 15 | < 2.5 | > 10000 | – | 15 | 417 | > 4.6 | 42 | – | – | – | – | – | CCNc1nc2ccc(Sc3nnc4ccc(-c5ccc(F)cc5)nn34)cc2s1 | – | – |

— ChEMBL document CHEMBL4425133, “Discovery and Pharmacokinetic and Pharmacological Properties of the Potent and Selective MET Kinase Inhibitor 1-{6-[6-(4-Fluorophenyl)-[1,2,4]triazolo[4,3-b]pyridazin-3-ylsulfanyl]benzothiazol-2-yl}-3-(2-morpholin-4-ylethyl)urea (SAR125844)” (J Med Chem, 2016)
